Results: ChEMBL document CHEMBL1128333, “Derivatives of cis-2-amino-8-hydroxy-1-methyltetralin: mixed 5-HT1A-receptor agonists and dopamine D2-receptor antagonists” (J Med Chem, 1995)

Columns and labels:
[1] = biological target: T1, 5-hydroxytryptamine receptor 1A (Rattus norvegicus, UniProt P19327); assay: Binding affinity for 5-hydroxytryptamine 1A receptor in rat brain tissue using [3H]8-OH-DPAT as radioligand; assay type: tissue-based
T1 sequence (P19327 whole entry): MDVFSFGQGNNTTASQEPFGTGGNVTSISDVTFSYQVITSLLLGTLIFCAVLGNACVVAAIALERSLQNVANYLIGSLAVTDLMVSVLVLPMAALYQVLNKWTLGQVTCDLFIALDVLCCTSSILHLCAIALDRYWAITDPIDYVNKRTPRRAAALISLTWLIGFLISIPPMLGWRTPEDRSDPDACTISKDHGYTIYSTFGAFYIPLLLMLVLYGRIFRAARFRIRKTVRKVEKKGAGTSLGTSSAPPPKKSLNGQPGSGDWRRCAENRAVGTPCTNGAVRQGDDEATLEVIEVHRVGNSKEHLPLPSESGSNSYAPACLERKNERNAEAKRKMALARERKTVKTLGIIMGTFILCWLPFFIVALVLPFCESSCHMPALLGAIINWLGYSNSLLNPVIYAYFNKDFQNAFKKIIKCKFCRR
Summary of the method: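 Membranes from male Sprague–Dawley rat cortex plus hippocampus, homogenized in 50 mM Tris-HCl with 4.0 mM CaCl2 and 5.7 mM ascorbic acid, pH 7.5, and preincubated 10 min at 37 °C with 10 μM pargyline. Assay used 5 mg/mL tissue and 2 nM [3H]-8-OH-DPAT, 10 min at 37 °C. Nonspecific binding was defined with 10 μM 5-HT. Bound ligand was separated on GF/B filters and counted; data were fitted by nonlinear regression.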

Rattus norvegicus [2] = species on record: Rattus norvegicus; assay: Ratio of turnover (DOPAC to DA) in rat brain striatum compared to control.; assay type: functional
Summary of the method: (§1)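 Male Sprague–Dawley rats (260–310 g) received compound sc in 0.9% NaCl; saline controls. Rats were decapitated 35–45 min post-injection, and hippocampus and striatum were dissected and frozen. Tissue was homogenized in 0.1 M perchloric acid with α-methyl-5-hydroxytryptophan as internal standard, centrifuged and filtered, then analysed by HPLC-EC at 0.85 V (mobile phase pH 2.69, 35 °C). Values are percent of control, mean ± SEM.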

Rattus norvegicus [3] = species on record: Rattus norvegicus; assay: Ratio of serotonin turnover (5HIAA to 5-HT) in rat brain hippocampus compared to control; assay type: functional; summary of the method: as §1
Rattus norvegicus [4] = assay: Flat body posture behavior was studied in rats after subcutaneous administration of 32 uM/Kg of compound; 0/4; assay type: functional
Summary of the method: (§2)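 Test compounds were given at 32 μmol/kg and the reference 5-HT1A agonist at 1 μmol/kg. Flat body posture, forepaw treading and hind limb abduction were each scored as absent or present. Values are animals showing the behavior out of animals tested, analysed by Fisher's exact test. Male Sprague–Dawley rats, 260–310 g.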

Rattus norvegicus [5] = assay: Change in body temperature in rats after subcutaneous administration; assay type: functional
Summary of the method: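 Rectal temperature was taken with an electrical thermometer, probe inserted 3.5 cm, before and 30 min after sc injection in 0.9% NaCl. Values are the change from the preinjection reading, analysed by Tukey HSD versus saline-treated rats. Male Sprague–Dawley rats, 260–310 g.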

Rattus norvegicus [6] = species on record: Rattus norvegicus; assay: DOPAC (3,4-dihydroxyphenylacetic acid) content of rat striatum reflecting DA metabolism and turnover; assay type: functional; parameters: concentration or dose not given beside the values; summary of the method: as §1
Rattus norvegicus [7] = species on record: Rattus norvegicus; assay: 5-HT content of rat hippocampus reflecting 5-HT metabolism and turnover; assay type: functional; parameters: concentration or dose not given beside the values; summary of the method: as §1
Rattus norvegicus [8] = species on record: Rattus norvegicus; assay: DA (dopamine) content of rat striatum reflecting DA metabolism and turnover; assay type: functional; summary of the method: as §1
Rattus norvegicus [9] = species on record: Rattus norvegicus; assay: HVA (Homovanillic acid)content of rat striatum reflecting DA metabolism and turnover; assay type: functional; parameters: concentration or dose not given beside the values
Rattus norvegicus [10] = species on record: Rattus norvegicus; assay: 5-HIAA (5-Hydroxyindoleacetic acid) content of rat hippocampus reflecting 5-HT metabolism and turnover; assay type: functional; parameters: concentration or dose not given beside the values; summary of the method: as §1
Rattus norvegicus [11] = assay: Cage leaving response was studied in rats after subcutaneous administration of 32 uM/Kg of compound; 2/4; assay type: functional
Rattus norvegicus [12] = assay: Forepaw treading (FPT) behavior was studied in rats after subcutaneous administration of 32 uM/Kg of compound; 0/4; assay type: functional; summary of the method: as §2
Rattus norvegicus [13] = assay: Forepaw treading (FPT) behavior was studied in rats after subcutaneous administration of 32 uM/Kg of compound; 0/5; assay type: functional
D(2) dopamine receptor = D(2) dopamine receptor (Homo sapiens, UniProt P14416); assay: In vitro binding affinity towards human Dopamine receptor D2A was determined in mouse fibroblast LtK cells using [3H]raclopride; assay type: cell-based
Summary of the method: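 Membranes from Ltk− mouse fibroblasts stably expressing human D2A receptors, at 80–100 pM receptor. Buffer was 50 mM Tris-HCl, 120 mM NaCl, 5 mM KCl, 1.5 mM CaCl2, 4 mM MgCl2, 1 mM EDTA, pH 7.4. Incubation with [3H]raclopride was 60 min at 22 °C, in duplicate, with 1 μM (+)-butaclamol for nonspecific binding. Bound ligand was separated on GF/B filters; data were fitted by nonlinear regression.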

Rattus norvegicus [14] = assay: Flat body posture behavior was studied in rats after subcutaneous administration of 32 uM/Kg of compound; 0/5; assay type: functional
Rattus norvegicus [15] = assay: Cage leaving response was studied in rats after subcutaneous administration of 32 uM/Kg of compound; 4/5; assay type: functional
Rattus norvegicus [16] = assay: Cage leaving response was studied in rats after subcutaneous administration of 32 uM/Kg of compound; 3/4; assay type: functional
Rattus norvegicus [17] = assay: Flat body posture behavior was studied in rats after subcutaneous administration of 32 uM/Kg of compound; 5/5; assay type: functional
Rattus norvegicus [18] = assay: Cage leaving response was studied in rats after subcutaneous administration of 32 uM/Kg of compound; 0/5; assay type: functional
Rattus norvegicus [19] = assay: Forepaw treading (FPT) behavior was studied in rats after subcutaneous administration of 32 uM/Kg of compound; 5/5; assay type: functional

D(2) dopamine receptor, sequence (P14416 whole entry): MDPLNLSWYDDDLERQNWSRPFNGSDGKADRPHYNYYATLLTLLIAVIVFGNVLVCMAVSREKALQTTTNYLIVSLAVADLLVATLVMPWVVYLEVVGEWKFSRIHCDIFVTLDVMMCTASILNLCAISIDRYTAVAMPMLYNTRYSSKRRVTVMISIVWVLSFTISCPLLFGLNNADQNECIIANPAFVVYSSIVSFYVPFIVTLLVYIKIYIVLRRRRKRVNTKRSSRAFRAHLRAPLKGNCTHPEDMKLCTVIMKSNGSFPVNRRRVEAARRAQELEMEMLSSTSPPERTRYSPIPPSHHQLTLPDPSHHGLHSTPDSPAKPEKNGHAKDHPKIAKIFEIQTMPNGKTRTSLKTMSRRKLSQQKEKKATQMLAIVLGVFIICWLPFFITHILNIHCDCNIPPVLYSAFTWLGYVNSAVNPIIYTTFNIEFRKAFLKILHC

SMILES | Ki [1] [nM] | Ratio (Rattus norvegicus [2]) | Ratio (Rattus norvegicus [3]) | FBP (Rattus norvegicus [4]) | Change of body temperature (Rattus norvegicus [5]) [°C] | Control (Rattus norvegicus [6]) [%] | Control (Rattus norvegicus [7]) [%] | Control (Rattus norvegicus [8]) [%] | Control (Rattus norvegicus [9]) [%] | Control (Rattus norvegicus [10]) [%] | Cage leaving (Rattus norvegicus [11]) | FPT (Rattus norvegicus [12]) | FPT (Rattus norvegicus [13]) | Ki (D(2) dopamine receptor) [nM] | FBP (Rattus norvegicus [14]) | Cage leaving (Rattus norvegicus [15]) | Cage leaving (Rattus norvegicus [16]) | FBP (Rattus norvegicus [17]) | Cage leaving (Rattus norvegicus [18]) | FPT (Rattus norvegicus [19])
CCCN(C(C)C)[C@@H]1CCc2cccc(OC)c2[C@@H]1C | 116 | 102 | 116 | 0 | 0.1 | 102 | 86 | 99 | 105 | 104 | 2 | 0 | – | – | – | – | – | – | – | –
CCCN(CCC)[C@@H]1CCc2cccc(OS(=O)(=O)C(F)(F)F)c2[C@@H]1C | 6.7 | 97 | 82 | – | 0 | 105 | 105 | 108 | 102 | 87 | – | – | 0 | 124 | 0 | 4 | – | – | – | –
CCCN(CCC)[C@H]1CCc2cccc(C(C)=O)c2[C@H]1C | 138 | 110 | 93 | 0 | 0.1 | 130 | 99 | 95 | 93 | 93 | – | 0 | – | – | – | – | 3 | – | – | –
CCCN(CCC)[C@@H]1CCc2cccc(C(=O)c3ccccc3)c2[C@@H]1C | 2.6 | 110 | 89 | – | 0.1 | 117 | 101 | 105 | 111 | 92 | – | – | 0 | – | 0 | 4 | – | – | – | –
CCCN(CCC)[C@@H]1CCc2cccc(C(C)=O)c2[C@@H]1C | 0.56 | 200 | 97 | – | -1.7 | 192 | 99 | 95 | 203 | 96 | – | – | – | 40 | – | – | – | 5 | 0 | 5
CCCN(CCC)[C@H]1CCc2cccc(O)c2[C@H]1C | – | 112 | 95 | 0 | -0.3 | 118 | 109 | 107 | 96 | 104 | 2 | 0 | – | – | – | – | – | – | – | –
CCCN(C(C)C)[C@H]1CCc2cccc(OC)c2[C@H]1C | 1420 | 94 | 124 | 0 | 0 | 96 | 87 | 103 | 90 | 110 | 2 | 0 | – | – | – | – | – | – | – | –
CCCN(C(C)C)[C@H]1CCc2cccc(O)c2[C@H]1C | – | 77 | 80 | – | -0.1 | 86 | 97 | 110 | 100 | 79 | – | – | 0 | – | 0 | 4 | – | – | – | –
CCCN(CCC)[C@H]1CCc2cccc(C(=O)c3ccccc3)c2[C@H]1C | – | 109 | 123 | – | 0 | 112 | 93 | 102 | 97 | 114 | – | – | 0 | – | 0 | 4 | – | – | – | –
